Series [1] concerns the target T1, Corticotropin-releasing factor receptor 1 (Rattus norvegicus, UniProt P35353).
T1 sequence (P35353 whole entry): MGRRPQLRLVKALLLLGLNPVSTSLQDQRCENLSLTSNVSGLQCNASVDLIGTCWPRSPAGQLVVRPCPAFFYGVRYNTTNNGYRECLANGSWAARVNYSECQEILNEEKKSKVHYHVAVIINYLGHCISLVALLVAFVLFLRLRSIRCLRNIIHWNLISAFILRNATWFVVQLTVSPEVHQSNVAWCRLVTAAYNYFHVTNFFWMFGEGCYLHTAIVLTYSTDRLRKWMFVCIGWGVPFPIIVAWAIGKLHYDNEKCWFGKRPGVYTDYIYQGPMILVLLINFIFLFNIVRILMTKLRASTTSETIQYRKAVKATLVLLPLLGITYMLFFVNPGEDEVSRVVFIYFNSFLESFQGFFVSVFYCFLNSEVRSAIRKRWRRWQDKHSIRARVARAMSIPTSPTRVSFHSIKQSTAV
In words: Displacement of [125I]Tyr0-ovine CRF from CRF1 receptor in rat cortical membrane by gamma counting. Type of series: cell membranes. The essentials:
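Inhibition of 125I-Tyr0-ovine-CRF binding to rat cortical membranes measured across dilutions of test drug; IC50 derived by iterative curve fitting.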
In general terms: In a radioligand displacement assay an active substance lowers the binding of a labelled ligand.

Series [2] concerns Canis familiaris. Put plainly: Ex vivo displacement of [125I]Tyr0-ovine CRF from CRF1 receptor in dog at 5 mg/kg, po measured in plasma after 10 hrs. To be noted: Canis lupus familiaris. Type of series: functional. In a few lines: (§1)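 Beagle dogs given 5 mg/kg po (free base), in Labrafil or Tween-80/0.5% methylcellulose 1:99; plasma drawn 2 and 10 h postdose, diluted 10-fold in binding buffer, and tested for inhibition of 125I-Tyr0-ovine-CRF binding to rat receptors; mean ± SD, n = 3.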

For series [3], the system named is Canis familiaris. In words: Ex vivo displacement of [125I]Tyr0-ovine CRF from CRF1 receptor in dog at 5 mg/kg, po measured in plasma after 2 hrs. Type of series: functional. To be noted: Canis lupus familiaris. The essentials: as §1
The target in series [4] is T2, Corticotropin-releasing factor receptor 1 (Homo sapiens, UniProt P34998).
T2 sequence (P34998 whole entry): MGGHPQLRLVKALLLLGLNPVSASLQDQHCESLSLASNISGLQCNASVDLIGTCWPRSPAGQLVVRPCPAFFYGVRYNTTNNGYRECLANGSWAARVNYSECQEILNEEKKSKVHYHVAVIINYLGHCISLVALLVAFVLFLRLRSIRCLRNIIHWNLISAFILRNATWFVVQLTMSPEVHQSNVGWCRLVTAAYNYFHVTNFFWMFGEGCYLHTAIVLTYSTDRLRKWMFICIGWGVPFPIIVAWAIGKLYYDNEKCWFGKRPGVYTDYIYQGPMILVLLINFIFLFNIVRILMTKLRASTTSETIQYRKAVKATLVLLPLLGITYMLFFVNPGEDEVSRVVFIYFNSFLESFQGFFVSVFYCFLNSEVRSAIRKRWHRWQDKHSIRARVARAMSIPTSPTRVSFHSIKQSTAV
Put plainly: Binding affinity to CRF1 receptor in human IMR32 cells. It is filed as cell-based, IMR-32.

Series [5] has as its target T1, Corticotropin-releasing factor receptor 1. Put plainly: Antagonist activity at CRF1 receptor in rat brain homogenates assessed as inhibition of CRF-stimulted cAMP production. It is filed as functional, tissue-based. In a few lines: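 Rat cortical homogenate (0.8 mg original wet weight tissue) incubated 10 min at 37 °C in 100 mM Tris-HCl pH 7.4, 10 mM MgCl2, 0.4 mM EGTA, 0.1% BSA, 1 mM IBMX, creatine phosphate/phosphocreatine kinase, 100 nM ovine-CRF; started with 1 mM ATP/[32P]ATP; [32P]cAMP separated on Dowex and alumina columns, [3H]cAMP recovery marker; n = 3.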
A general note: cAMP levels reflect the balance of adenylyl cyclase and phosphodiesterase activity.

The subject of series [6] is Rattus norvegicus. In words: Anxiolytic-like activity in Sprague-Dawley rat assessed as increase in time spent in open arms at 18 mg/kg, po measured after 1 hr by elevated plus maze test. It is filed as functional, organism-based. Also on record: dose 18 mg/kg. In a few lines:
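Group-housed male Sprague-Dawley rats (180-300 g) dosed po in 0.25% Methocel 1 h before elevated plus maze; arm entry defined as all four paws in arm; percent time in open arms scored; test doses 1.0, 3.0, 10, 30 mg/kg; positive control at 18 mg/kg; n = 13-15/dose; mean ± SEM, ANOVA then Fisher's LSD.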

The subject of series [7] is Rattus norvegicus. Put plainly: Anxiolytic-like activity in Sprague-Dawley rat assessed as decrease in latency to exit dark chamber at 10 mg/kg, po measured after 1 hr by defensive withdrawal test relative to control. Type of series: functional. On the set-up: scale not given: the % may be the effect or the level left. In a few lines:
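Male Sprague-Dawley rats (180-300 g), individually housed; open field with cylindrical dark chamber; oral dosing in 0.25% Methocel 1 h before a 15 min session scored blind via video; latency to place all four paws in open field recorded, maximum 900 s; test doses 1.0, 3.0, 10, 30 mg/kg; positive control at 10 mg/kg; n = 12/dose; Kruskal-Wallis then Mann-Whitney U.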

Series [8] deals with Rattus norvegicus. Put plainly: Toxicity in Sprague-Dawley rat assessed as time spent on rotarod at 30 mg/kg, po after 1 hr by rotarod test. Type of series: organism-based. On the set-up: dose 30 mg/kg, route oral. To be noted: in vivo. In a few lines: (§2)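 Male Sprague-Dawley rats received a single oral gavage dose of 30 mg/kg (free base weight) in 0.5% methocel–Tween-80 (99:1) or vehicle alone. Behaviour was assessed 1 h postdose, as time on the rotorod in seconds for the rotorod test and total distance travelled in cm for open-field locomotor activity. Values are mean ± SEM, n = 8 per group.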
On the technique in general: In the rotarod test animals must keep their balance on a rotating rod.

The test system of series [9] is Rattus norvegicus. Put plainly: Toxicity in Sprague-Dawley rat assessed as total distance traveled at 30 mg/kg, po after 1 hr by open-field locomotor activity test. On the set-up: dose 30 mg/kg, route oral. Type of series: organism-based. The conditions noted are these: in vivo. In a few lines: as §2

Active and inactive are the calls of the source.

In general, IC50 refers to the concentration at which inhibition is half-maximal. For the compound `COCCN(CCOC)c1nc(C)nc2c(-c3cc(OC)c(OC)cc3Cl)c(C)nn12`, the IC50 in series [1] came out at 8 nM. As to `CCOCC(COCC)Nc1nc(C)nc2c(-c3ccc(OC)cc3C)c(C)nn12`, the IC50 in series [1] was 19.3 nM. Still for that read-out and setting: in the case of `CCCN(C)c1nc(C)nc2c(-c3c(C)cc(OC)cc3OC)c(C)nn12` it was 6.48 nM; in that of `CCCN(CCC)c1nc(C)nc2c(-c3c(C)cc(OC)cc3OC)c(C)nn12`, 3.72 nM. One may read the inhibition in vivo as the drop in the measured response relative to a control, in per cent. With `CCN(CC)c1nc(C)nc2c(-c3c(C)cc(OC)cc3OC)c(C)nn12`, the inhibition in vivo at 5 mg/kg in the series on Canis familiaris [2] was determined as 30%; with Canis familiaris [3], 56%. Also, in series [1], the half-inhibitory concentration (IC50) is 1.2 nM.

The compound `COc1ccc(-c2c(C)nn3c(N4CCCC4)nc(C)nc23)c(C)c1` yielded an IC50 in series [1] of 80.7 nM. For `C=CCN(CC=C)c1nc(C)nc2c(-c3c(C)cc(OC)cc3OC)c(C)nn12`, the IC50 in series [1] amounted to 1 nM. On the same count and under the same terms, the value for `CCC(CC)Nc1nc(C)nc2c(-c3ccc(OC)c(C)c3C)c(C)nn12` was 11.3 nM. In the case of `COc1cc(C)c(-c2c(C)nn3c(NC4CCC4)nc(C)nc23)c(OC)c1`, the results for the inhibition in vivo at 5 mg/kg in the series with Canis familiaris [2] and with Canis familiaris [3] were 46% and 52%, respectively. In [1], this compound returned a half-maximal inhibitory concentration (IC50) of 17.4 nM. Turning to `CCC(CC)Nc1nc(C)nc2c(-c3ccc(OC)cc3)c(C)nn12`, the half-inhibitory concentration (IC50) in series [1] was 3.8 nM. Consider `CCN(CC)c1nc(C)nc2c(-c3cc(OC)c(OC)cc3Br)c(C)nn12`, for which the half-maximal inhibitory concentration (IC50) in [1] was 4.06 nM. Compound `COCCN(CCOC)c1nc(C)nc2c(-c3c(C)cc(OC)cc3OC)c(C)nn12` had an IC50 in series [1] of 7.96 nM. `COCCN(CCOC)c1nc(C)nc2c(-c3cc(F)c(OC)cc3Cl)c(C)nn12` registered an IC50 in series [1] of 1.18 nM. Still for that read-out and setting: the value for `COCCN(CCOC)c1nc(C)nc2c(-c3cc(OC)c(OC)cc3C)c(C)nn12` was 13.7 nM. For the compound `CCN(CCOC)c1nc(C)nc2c(-c3c(C)cc(OC)cc3OC)c(C)nn12`, the inhibition in vivo at 5 mg/kg in the series with Canis familiaris [2] was 54%; in the series with Canis familiaris [3], 86%. The compound further registered a half-maximal inhibitory concentration (IC50) in series [1] of 1.78 nM. `CCCCN(CC)c1nc(C)nc2c(-c3c(C)cc(OC)cc3OC)c(C)nn12`: the IC50 in [1] was determined as 1.72 nM. The same measure, in the same setting: in the case of `C=CCN(C)c1nc(C)nc2c(-c3c(C)cc(OC)cc3OC)c(C)nn12` it was 4.92 nM; in that of `CCN(CC)c1nc(C)nc2c(-c3ccc(OC)c(C)c3C)c(C)nn12`, 38.6 nM; in that of `CCN(CC)c1nc(C)nc2c(-c3ccc(OC)cc3C)c(C)nn12`, 6.08 nM.

As for `COc1ccc(-c2c(C)nn3c(N(CCC#N)C4CC4)nc(C)nc23)c(C)c1`, the IC50 in [1] stood at 1.88 nM. As for H-DLTFHLLREMLEMAKAEQEAEQAALNRLLLEEA-NH2, the half-inhibitory concentration (IC50) in [1] was 1.24 nM; in series [4], 2 nM; in series [5], 264 nM. In turn, `CCCCN(CC)c1nc(C)nc2c(-c3c(C)cc(OC)cc3C)c(C)nn12` yielded an IC50 in series [1] of 4.22 nM.

`CCC(CC)Nc1nc(C)nc2c(-c3c(C)cc(OC)cc3OC)c(C)nn12`: the figures for the inhibition in vivo at 5 mg/kg in the series on Canis familiaris [2] and with Canis familiaris [3] were 56% and 80%, respectively. Further, the half-inhibitory concentration (IC50) in series [1] turned out to be 5 nM. Compound `COCCN(CCOC)c1nc(C)nc2c(-c3c(C)cc(OC)cc3C)c(C)nn12` displayed an IC50 in series [1] of 2.74 nM.

The compound `CCCCN(CC)c1nc(C)nc2c(-c3ccc(OC)cc3C)c(C)nn12` had a half-inhibitory concentration (IC50) in [1] of 2.3 nM. In the case of `COCC(COC)Nc1nc(C)nc2c(-c3ccc(Cl)cc3Cl)c(C)nn12`, the result in the series on Rattus norvegicus [6] was Active. In addition, the half-maximal inhibitory concentration (IC50) in series [1] was 4.2 nM. The Activity with Rattus norvegicus [7] was 52%.

For the compound `CNC1=Nc2ccc(Cl)cc2C(c2ccccc2)=[N+]([O-])C1` [CHLORDIAZEPOXIDE], the Time in the series on Rattus norvegicus [8] is 121 s. For the same compound, the Activity in the series with Rattus norvegicus [9] stood at 2249 cm.

In the case of `CC[C@H](C)Nc1nc(C)nc2c(-c3c(C)cc(OC)cc3OC)c(C)nn12`, the values for the inhibition in vivo at 5 mg/kg in the series on Canis familiaris [2] and in the series on Canis familiaris [3] were 74% and 72%, respectively. In series [1], this compound yielded a 50% inhibitory concentration (IC50) of 2.9 nM. `CCCN(CC1CC1)c1nc(C)nc2c(-c3ccc(OC)cc3C)c(C)nn12` returned an IC50 in [1] of 1.96 nM. As for `CCC(CC)Nc1nc(C)nc2c(-c3cc(F)c(OC)cc3C)c(C)nn12`, the figures for the inhibition in vivo at 5 mg/kg with Canis familiaris [2] and with Canis familiaris [3] were 25% and 81%, respectively. This compound also registered an IC50 in series [1] of 1.9 nM. Compound `CCN(CC)c1nc(C)nc2c(-c3cc(F)c(OC)cc3Cl)c(C)nn12` yielded a concentration for half-maximal inhibition (IC50) in [1] of 1.64 nM. Same read-out and setting: the value for `COCCN(CC1CC1)c1nc(C)nc2c(-c3c(C)cc(OC)cc3OC)c(C)nn12` was 1.8 nM; that for `COCCN(CCOC)c1nc(C)nc2c(-c3cc(OC)c(OC)cc3Br)c(C)nn12` was 4.99 nM. In the case of `CCC1CCCCN1c1nc(C)nc2c(-c3c(C)cc(OC)cc3OC)c(C)nn12` (centres undefined), the IC50 in series [1] was 3.26 nM. For `CCCN(CCC)c1nc(C)nc2c(-c3ccc(OC)cc3C)c(C)nn12`, the IC50 in [1] worked out at 2.58 nM. In series [1], `COCC(COC)Nc1nc(C)nc2c(-c3ccc(OC)cc3C)c(C)nn12` had a half-maximal inhibitory concentration (IC50) of 9.7 nM. In the case of `CCC(CC)Nc1nc(C)nc2c(-c3cc(OC)c(OC)cc3Br)c(C)nn12`, in [1], the 50% inhibitory concentration (IC50) came out at 6.08 nM. In turn, `CCN(CCC#N)c1nc(C)nc2c(-c3c(C)cc(OC)cc3OC)c(C)nn12` gave a 50% inhibitory concentration (IC50) in series [1] of 2.48 nM. In turn, `COc1ccc(-c2c(C)nn3c(NC4CCC4)nc(C)nc23)c(C)c1` yielded a concentration for half-maximal inhibition (IC50) in [1] of 24.6 nM.

In series [1], `CCCN(CCC#N)c1nc(C)nc2c(-c3ccc(OC)cc3C)c(C)nn12` yielded an IC50 of 2.16 nM. `COCCN(CCOC)c1nc(C)nc2c(-c3ccc(OC)cc3)c(C)nn12` had a 50% inhibitory concentration (IC50) in series [1] of 11.5 nM.

In [1], `CCCC(C)Nc1nc(C)nc2c(-c3c(C)cc(OC)cc3OC)c(C)nn12` (centres undefined) displayed an IC50 of 2.14 nM.

For the origin of these results see ChEMBL document CHEMBL1138477, “8-(4-Methoxyphenyl)pyrazolo[1,5-a]-1,3,5-triazines: selective and centrally active corticotropin-releasing factor receptor-1 (CRF1) antagonists” (J Med Chem, 2009).
